What all share (format): functional
The test system of assay [1] is Puccinia triticina. Put plainly: Antifungal activity against Puccinia recondita f. sp. tritici infected in wheat seedlings at 40 ppm relative to control. The essentials:
(§1)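 Test suspension sprayed to run-off on Stevens wheat seedlings. Next day inoculated with a Puccinia recondita f. sp. tritici spore suspension. Held 24 h in a saturated atmosphere at 20 °C, then 7 days in a 20 °C growth chamber before disease rating. Rates in ppm. Given as percent control versus untreated control plants.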

The subject of assay [2] is Puccinia triticina. Put plainly: Antifungal activity against Puccinia recondita f. sp. tritici infected in wheat seedlings at 10 ppm relative to control. The essentials:
as §1

Assay [3] deals with Parastagonospora nodorum. Put plainly: Antifungal activity against Stagonospora nodorum infected in wheat seedlings at 40 ppm relative to control. The essentials:
(§2)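 Wheat seedlings, treated the day before, inoculated with a Stagonospora nodorum spore suspension. Held in a saturated atmosphere at 20 °C for 48 h, then 5 days in a growth chamber at 22 °C, then disease rated. Rates in ppm. Scored as percent control relative to untreated control plants.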

The test system of assay [4] is Parastagonospora nodorum. The assay is described as follows: Antifungal activity against Stagonospora nodorum infected in wheat seedlings at 10 ppm relative to control. The essentials: as §2
Assay [5] has as its system Parastagonospora nodorum. Put plainly: Antifungal activity against Stagonospora nodorum infected in wheat seedlings at 2 ppm relative to control. Summed up: as §2
The subject of assay [6] is Puccinia triticina. The assay is described as follows: Antifungal activity against Puccinia recondita f. sp. tritici infected in wheat seedlings at 2 ppm relative to control. Summed up:
as §1

In assay [7] the test system is Botrytis cinerea. The assay is described as follows: Antifungal activity against Botryotinia fuckeliana infected in orange pixie tomato seedlings at 40 ppm relative to control. Summed up:
(§3)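 Orange Pixie tomato seedlings sprayed to run-off with test suspension, then inoculated next day with a Botryotinia fuckeliana spore suspension. Kept saturated at 20 °C for 48 h, then 1 more day at 24 °C in a growth chamber before rating. Rates in ppm. Expressed as percent control relative to untreated control plants.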

Assay [8] has as its system Botrytis cinerea. Put plainly: Antifungal activity against Botryotinia fuckeliana infected in orange pixie tomato seedlings at 10 ppm relative to control. The essentials: as §3
Assay [9] relates to Botrytis cinerea. Put plainly: Antifungal activity against Botryotinia fuckeliana infected in orange pixie tomato seedlings at 2 ppm relative to control. The essentials:
as §3

Assay [10] has as its system Parastagonospora nodorum. The assay is described as follows: Antifungal activity against Stagonospora nodorum infected in wheat seedlings at 200 ppm relative to control. The essentials: as §2
Assay [11] concerns Puccinia triticina. The assay is described as follows: Antifungal activity against Puccinia recondita f. sp. tritici infected in wheat seedlings at 200 ppm relative to control. Summed up:
as §1

Assay [12] has as its system Botrytis cinerea. Put plainly: Antifungal activity against Botryotinia fuckeliana infected in orange pixie tomato seedlings at 200 ppm relative to control. Summed up:
as §3

With `CC[C@H](C)Cn1c(-c2c(F)cccc2F)c(Cl)nc(C(N)=O)c1=O`, the Activity came to 100% with Puccinia triticina [1]; 99% in the assay with Puccinia triticina [2]; 95% in the assay with Parastagonospora nodorum [3]; 0% with Parastagonospora nodorum [4]; 0% in the assay with Parastagonospora nodorum [5]; 80% in the assay on Puccinia triticina [6]. Moreover, the figures for the Activity in the assay with Botrytis cinerea [7], in the assay on Botrytis cinerea [8] and in the assay with Botrytis cinerea [9] were 99%, 97% and 92%, respectively.

For `O=c1c(-n2cccn2)nc(Cl)c(-c2c(F)cc(F)cc2F)n1CC(F)(F)C(F)(F)C(F)(F)F`, the Activity in the assay on Puccinia triticina [1] was 99%; in the assay with Puccinia triticina [2], 96%; with Parastagonospora nodorum [3], 99%; in the assay with Parastagonospora nodorum [4] it was 78%; in the assay with Parastagonospora nodorum [5] it was 0%; with Puccinia triticina [6] it was 68%. Further, the values for the Activity with Botrytis cinerea [7], in the assay on Botrytis cinerea [8] and in the assay on Botrytis cinerea [9] were 100%, 99% and 38%, respectively.

As to `Cc1ccn(-c2nc(Cl)c(-c3c(F)cccc3F)n(CC(C)C)c2=O)n1`, the Activity in the assay on Puccinia triticina [1] came out at 100%; in the assay on Puccinia triticina [2], 94%; in the assay with Parastagonospora nodorum [3], 95%; in the assay with Parastagonospora nodorum [4] it was 0%; with Parastagonospora nodorum [5], 0%; with Puccinia triticina [6] it was 25%. The Activity with Botrytis cinerea [7] came out at 100%; in the assay with Botrytis cinerea [8], 100%; in the assay with Botrytis cinerea [9] it was 95%.

On to `CC(C)Cn1c(C2CC2)c(Cl)nc(-n2cccn2)c1=O`, for which the Activity in the assay with Puccinia triticina [1], in the assay on Parastagonospora nodorum [10], with Parastagonospora nodorum [3], with Puccinia triticina [11], in the assay with Botrytis cinerea [12] and in the assay with Botrytis cinerea [7] was 0% each time.

As to `O=c1c(-n2cccn2)nc(Cl)c(-c2c(F)cc(F)cc2F)n1-c1cccc(Cl)c1`, the Activity came out at 100% with Puccinia triticina [1]; 99% in the assay with Puccinia triticina [2]; 99% with Parastagonospora nodorum [3]; 99% in the assay with Parastagonospora nodorum [4]; 73% in the assay with Parastagonospora nodorum [5]; 86% in the assay with Puccinia triticina [6]. For the same molecule, the Activity in the assay with Botrytis cinerea [7] is 100%; with Botrytis cinerea [8], 99%; with Botrytis cinerea [9], 97%.

Turning to `CC(C)Cn1c(-c2c(F)cccc2F)cnc(-n2cccn2)c1=O`, the Activity in the assay on Puccinia triticina [1] is 0%; in the assay on Puccinia triticina [2], 0%; with Parastagonospora nodorum [10] it was 0%; in the assay with Parastagonospora nodorum [3], 0%; in the assay with Parastagonospora nodorum [4], 0%; in the assay with Puccinia triticina [11], 98%.

`O=c1c(-n2cccn2)nc(Cl)c(-c2c(F)cc(F)cc2F)n1-c1ccccc1Cl`: the Activity in the assay with Puccinia triticina [1] is recorded as 100%; in the assay on Puccinia triticina [2], 100%; with Parastagonospora nodorum [3], 100%; in the assay with Parastagonospora nodorum [4], 94%; in the assay on Parastagonospora nodorum [5], 0%; in the assay with Puccinia triticina [6], 97%. Also, the figures for the Activity in the assay on Botrytis cinerea [7], in the assay with Botrytis cinerea [8] and with Botrytis cinerea [9] were 100%, 100% and 99%, respectively.

In the case of `O=c1c(-n2cccn2)nc(Cl)c(-c2c(F)cc(F)cc2F)n1CC(F)(F)C(F)(F)F`, the Activity in the assay on Puccinia triticina [1] was 100%; with Puccinia triticina [2] it was 99%; in the assay on Parastagonospora nodorum [3], 100%; in the assay with Parastagonospora nodorum [4], 89%; with Parastagonospora nodorum [5], 0%; with Puccinia triticina [6], 91%. Moreover, the Activity came to 100% in the assay on Botrytis cinerea [7], 100% in the assay on Botrytis cinerea [8] and 99% in the assay on Botrytis cinerea [9].

With `CC(C)Cn1c(-c2c(F)cccc2F)c(Cl)nc(-c2cccnc2)c1=O`, the Activity with Puccinia triticina [1], in the assay on Puccinia triticina [2], in the assay with Parastagonospora nodorum [3], in the assay on Parastagonospora nodorum [4], in the assay with Parastagonospora nodorum [5] and in the assay with Puccinia triticina [6] was 0% each time. Moreover, the Activity in the assay on Botrytis cinerea [7], with Botrytis cinerea [8] and with Botrytis cinerea [9] was 0% throughout.

For the molecule `O=c1c(-n2cccn2)nc(Cl)c(-c2c(F)cc(F)cc2F)n1-c1ccc(Cl)cc1`, the Activity with Puccinia triticina [1] was found to be 100%; in the assay on Puccinia triticina [2], 100%; in the assay on Parastagonospora nodorum [3], 100%; in the assay with Parastagonospora nodorum [4] it was 100%; in the assay with Parastagonospora nodorum [5], 78%; in the assay with Puccinia triticina [6], 96%. In addition, the Activity with Botrytis cinerea [7] is 99%; in the assay on Botrytis cinerea [8] it was 99%; with Botrytis cinerea [9], 92%.

With `Cc1nc(-n2cccn2)c(=O)n(CC(C)C)c1-c1c(F)cccc1F`, the Activity in the assay on Puccinia triticina [1] is 100%; with Puccinia triticina [2], 92%; with Parastagonospora nodorum [3] it was 98%; with Parastagonospora nodorum [4], 0%; with Parastagonospora nodorum [5], 0%; in the assay with Puccinia triticina [6] it was 0%. In addition, the Activity with Botrytis cinerea [7] is given as 100%; in the assay on Botrytis cinerea [8] it was 99%; in the assay on Botrytis cinerea [9] it was 0%.

As for `O=c1c(-n2cccn2)nc(Cl)c(-c2c(F)cc(F)cc2F)n1-c1ccccc1`, the Activity with Puccinia triticina [1] is 99%; with Puccinia triticina [2], 87%; with Parastagonospora nodorum [3], 99%; with Parastagonospora nodorum [4], 98%; in the assay with Parastagonospora nodorum [5], 60%; in the assay with Puccinia triticina [6] it was 45%. For the same molecule, the Activity with Botrytis cinerea [7], in the assay with Botrytis cinerea [8] and in the assay with Botrytis cinerea [9] was 100% each time.

For the molecule `CC(C)Cn1c(-c2c(F)ccc(F)c2F)c(Cl)nc(-n2cccn2)c1=O`, the Activity in the assay with Puccinia triticina [1] was found to be 100%; in the assay on Puccinia triticina [2], 99%; in the assay on Parastagonospora nodorum [3], 100%; in the assay on Parastagonospora nodorum [4], 87%; with Parastagonospora nodorum [5] it was 0%; in the assay with Puccinia triticina [6], 32%. In addition, the Activity in the assay with Botrytis cinerea [7] is on record as 100%; with Botrytis cinerea [8] it was 98%; in the assay on Botrytis cinerea [9], 94%.

With `CCCCn1c(-c2c(F)cc(F)cc2F)c(Cl)nc(-n2cccn2)c1=O`, the Activity in the assay on Puccinia triticina [1] is recorded as 100%; with Puccinia triticina [2], 88%; in the assay on Parastagonospora nodorum [3], 100%; in the assay on Parastagonospora nodorum [4], 98%; with Parastagonospora nodorum [5] it was 0%; in the assay with Puccinia triticina [6], 26%. The Activity is on record as 100% with Botrytis cinerea [7], 0% with Botrytis cinerea [8] and 0% with Botrytis cinerea [9].

With `CC(C)Cn1c(-c2c(F)cccc2F)c(Cl)nc(-c2nccs2)c1=O`, the Activity in the assay with Puccinia triticina [1], with Puccinia triticina [2], in the assay with Parastagonospora nodorum [3], with Parastagonospora nodorum [4], in the assay with Parastagonospora nodorum [5] and in the assay with Puccinia triticina [6] was 0% throughout. Also, the Activity with Botrytis cinerea [7], in the assay with Botrytis cinerea [8] and with Botrytis cinerea [9] was 0% in each case.

Regarding `CC[C@H](C)Cn1c(-c2c(F)cccc2F)c(Cl)nc(C(=O)NC)c1=O`, the Activity amounted to 99% in the assay with Puccinia triticina [1]; 74% with Puccinia triticina [2]; 51% in the assay on Parastagonospora nodorum [3]; 0% in the assay on Parastagonospora nodorum [4]; 0% in the assay on Parastagonospora nodorum [5]; 0% with Puccinia triticina [6]. Further, the Activity in the assay on Botrytis cinerea [7] amounted to 99%; in the assay on Botrytis cinerea [8], 90%; in the assay on Botrytis cinerea [9], 57%.

For `O=c1c(-n2cccn2)nc(Cl)c(-c2c(F)cc(F)cc2F)n1CC1CC1`, the Activity came to 100% with Puccinia triticina [1]; 100% in the assay on Puccinia triticina [2]; 100% with Parastagonospora nodorum [3]; 100% in the assay with Parastagonospora nodorum [4]; 0% in the assay with Parastagonospora nodorum [5]; 80% with Puccinia triticina [6]. For the same molecule, the Activity came to 99% in the assay with Botrytis cinerea [7], 98% in the assay on Botrytis cinerea [8] and 98% in the assay on Botrytis cinerea [9].

In the case of `CC(C)Cn1c(-c2c(F)cccc2F)c(Cl)nc(-c2ccncc2)c1=O`, the Activity in the assay with Puccinia triticina [1], with Puccinia triticina [2], with Parastagonospora nodorum [3], in the assay on Parastagonospora nodorum [4], in the assay with Parastagonospora nodorum [5] and with Puccinia triticina [6] was 0% throughout. Besides, the Activity with Botrytis cinerea [7], with Botrytis cinerea [8] and with Botrytis cinerea [9] was 0% each time.

`C=CCn1c(-c2c(F)cc(F)cc2F)c(Cl)nc(-n2cccn2)c1=O`: the Activity in the assay with Puccinia triticina [1] was 99%; with Puccinia triticina [2], 89%; in the assay on Parastagonospora nodorum [3] it was 100%; with Parastagonospora nodorum [4], 97%; in the assay with Parastagonospora nodorum [5] it was 0%; in the assay with Puccinia triticina [6] it was 0%. In addition, the Activity with Botrytis cinerea [7] came to 99%; with Botrytis cinerea [8], 99%; in the assay on Botrytis cinerea [9] it was 70%.

As to `CC(Cn1c(-c2c(F)cc(F)cc2F)c(Cl)nc(-n2cccn2)c1=O)C(F)(F)F` (centres undefined), the Activity in the assay with Puccinia triticina [1] was 100%; in the assay on Puccinia triticina [2], 100%; in the assay with Parastagonospora nodorum [3] it was 100%; with Parastagonospora nodorum [4], 0%; in the assay with Parastagonospora nodorum [5], 0%; in the assay with Puccinia triticina [6] it was 92%. Moreover, the Activity with Botrytis cinerea [7], in the assay on Botrytis cinerea [8] and in the assay on Botrytis cinerea [9] was 99% in each case.

The record behind these values is ChEMBL document CHEMBL3739347, “Tubulin modulating antifungal and antiproliferative pyrazinone derivatives” (Bioorg Med Chem, 2016).
